Tests used:
[1] = target: Non-receptor tyrosine-protein kinase TYK2 (Homo sapiens, UniProt P29597); experiment: Inhibition of TYK2 (unknown origin) at 0.1 uM preincubated for 20 mins followed by [33P]ATP addition measured after 120 mins by Hotspot assay relative to control
Outline: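 Radiometric HotSpot kinase assay. Buffer: 20 mM HEPES pH 7.5, 10 mM MgCl2, 1 mM EGTA, 0.02% Brij35, 0.02 mg/mL BSA, 0.1 mM Na3VO4, 2 mM DTT, 1% DMSO. Compound added about 20 min before ATP/[33P]ATP (10 μM final). Reactions run 120 min at 25 °C, spotted on P81 filters and washed in phosphoric acid. Activity expressed relative to DMSO after background subtraction. Single-concentration panel at 100 nM in duplicate.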

[2] = target: Histone deacetylase 5 (Homo sapiens) (UniProt Q9UQL6); experiment: Inhibition of human recombinant C-terminal His-tagged HDAC5 (656 to 1122 residues) expressed in insect cells at 10 uM preincubated with enzyme followed by acetyl-Lys(trifluoroacetyl)-AMC substrate addition measured after 2 hrs by fluorescence assay relative to control
Histone deacetylase 5 (Homo sapiens), sequence (Q9UQL6 whole entry, the tested form may be a part): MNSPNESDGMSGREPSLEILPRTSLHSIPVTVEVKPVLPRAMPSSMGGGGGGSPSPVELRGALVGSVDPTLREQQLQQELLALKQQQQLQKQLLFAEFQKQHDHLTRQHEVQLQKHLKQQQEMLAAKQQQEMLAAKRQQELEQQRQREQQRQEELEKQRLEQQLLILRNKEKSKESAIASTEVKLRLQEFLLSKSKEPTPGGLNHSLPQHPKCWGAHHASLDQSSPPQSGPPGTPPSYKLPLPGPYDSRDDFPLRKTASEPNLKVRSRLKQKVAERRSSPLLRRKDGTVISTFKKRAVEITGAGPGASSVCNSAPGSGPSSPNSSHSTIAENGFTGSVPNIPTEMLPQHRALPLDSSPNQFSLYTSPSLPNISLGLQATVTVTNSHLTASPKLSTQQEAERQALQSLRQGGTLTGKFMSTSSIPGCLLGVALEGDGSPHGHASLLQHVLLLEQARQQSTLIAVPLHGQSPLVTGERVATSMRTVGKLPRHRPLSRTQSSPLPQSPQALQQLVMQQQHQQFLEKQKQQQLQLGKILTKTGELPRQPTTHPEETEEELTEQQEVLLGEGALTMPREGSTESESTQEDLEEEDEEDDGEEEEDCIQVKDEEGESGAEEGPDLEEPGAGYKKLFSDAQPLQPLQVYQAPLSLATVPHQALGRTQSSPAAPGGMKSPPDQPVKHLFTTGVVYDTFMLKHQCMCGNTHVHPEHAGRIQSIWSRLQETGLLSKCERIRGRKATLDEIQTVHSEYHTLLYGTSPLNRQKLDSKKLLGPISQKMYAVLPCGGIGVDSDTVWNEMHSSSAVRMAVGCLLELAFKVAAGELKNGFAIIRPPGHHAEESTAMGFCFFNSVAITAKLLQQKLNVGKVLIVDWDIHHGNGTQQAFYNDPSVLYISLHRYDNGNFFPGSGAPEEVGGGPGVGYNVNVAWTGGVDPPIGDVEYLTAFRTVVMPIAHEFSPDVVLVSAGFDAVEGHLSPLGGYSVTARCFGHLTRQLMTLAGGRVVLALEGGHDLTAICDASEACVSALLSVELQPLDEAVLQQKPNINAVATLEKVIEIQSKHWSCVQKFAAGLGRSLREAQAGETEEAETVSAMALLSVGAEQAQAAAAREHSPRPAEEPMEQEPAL
Outline: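 HDAC enzyme in 50 mM Tris-HCl pH 8.0, 137 mM NaCl, 2.7 mM KCl, 1 mM MgCl2 was pre-incubated with compound dosed from DMSO. The reaction was started with the class IIa substrate acetyl-Lys(trifluoroacetyl)-AMC and run 2 h at 30 °C. Developer with trichostatin A stopped it, and fluorescence (Ex/Em 360/460 nm) was read at plateau. Single test concentration 10 µM.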

MOLM-14 [3] = experiment: Induction of apoptosis in human MOLM14 cells assessed as necrotic cells at 0.75 uM after 48 hrs by Annexin-V FITC/propidium iodide staining based flow cytometry (reference value: 0.1%); type: functional
Outline: (§1)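 MOLM-14 cells treated 48 h at the stated concentrations; doxorubicin as positive control. Stained with Annexin V-FITC and propidium iodide and analysed by flow cytometry (at least 10,000 events). Gated quadrants: Annexin V−/PI− viable, Annexin V+/PI− early apoptotic, Annexin V+/PI+ late apoptotic.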

[4] = Antiproliferative activity against human OPM2 cells after 48 hrs by CellTiter-Glo assay; type: functional, cell-based; conditions: OPM-2, 48 h
Outline: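 OPM2 grown in RPMI 1640 with 10% FBS and penicillin/streptomycin at 37 °C, 5% CO2. Treated at 25,000 cells/well in triplicate for 48 h. Viability read by CellTiter-Glo luminescence. IC50 taken from a sigmoidal fit of % viability vs log concentration.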

Histone deacetylase 1 = Histone deacetylase 1 (Homo sapiens, UniProt Q13547); experiment: Inhibition of full length human recombinant C-terminal FLAG/His-tagged HDAC1 (1 to 482 residues) expressed in sf21 cells preincubated with enzyme followed by fluorogenic Arg-His-Lys-Lys(Ac)-AMC substrate addition measured after 2 hrs by fluorescence assay
Histone deacetylase 1, sequence (Q13547 whole entry, the tested form may be a part): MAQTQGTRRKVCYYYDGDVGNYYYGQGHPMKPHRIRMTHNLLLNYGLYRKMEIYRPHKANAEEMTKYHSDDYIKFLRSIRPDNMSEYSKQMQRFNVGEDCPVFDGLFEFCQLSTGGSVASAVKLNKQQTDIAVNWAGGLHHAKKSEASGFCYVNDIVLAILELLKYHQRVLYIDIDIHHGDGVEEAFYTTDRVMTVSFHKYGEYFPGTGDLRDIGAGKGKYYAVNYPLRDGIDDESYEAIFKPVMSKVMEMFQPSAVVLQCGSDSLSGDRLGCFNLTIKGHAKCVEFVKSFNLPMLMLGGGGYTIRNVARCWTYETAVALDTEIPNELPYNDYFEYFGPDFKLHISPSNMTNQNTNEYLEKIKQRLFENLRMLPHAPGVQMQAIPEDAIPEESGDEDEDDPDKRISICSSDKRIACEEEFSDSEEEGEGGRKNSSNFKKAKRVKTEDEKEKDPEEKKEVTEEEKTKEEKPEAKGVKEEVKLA

[5] = target: T1, Protein deacetylase HDAC6 (Homo sapiens, UniProt Q9UBN7); experiment: Inhibition of full length human recombinant N-terminal GST-tagged HDAC6 (1 to 1215 residues) expressed in sf9 cells preincubated with enzyme followed by fluorogenic Arg-His-Lys-Lys(Ac)-AMC substrate addition measured after 2 hrs by fluorescence assay
T1 sequence (Q9UBN7 whole entry): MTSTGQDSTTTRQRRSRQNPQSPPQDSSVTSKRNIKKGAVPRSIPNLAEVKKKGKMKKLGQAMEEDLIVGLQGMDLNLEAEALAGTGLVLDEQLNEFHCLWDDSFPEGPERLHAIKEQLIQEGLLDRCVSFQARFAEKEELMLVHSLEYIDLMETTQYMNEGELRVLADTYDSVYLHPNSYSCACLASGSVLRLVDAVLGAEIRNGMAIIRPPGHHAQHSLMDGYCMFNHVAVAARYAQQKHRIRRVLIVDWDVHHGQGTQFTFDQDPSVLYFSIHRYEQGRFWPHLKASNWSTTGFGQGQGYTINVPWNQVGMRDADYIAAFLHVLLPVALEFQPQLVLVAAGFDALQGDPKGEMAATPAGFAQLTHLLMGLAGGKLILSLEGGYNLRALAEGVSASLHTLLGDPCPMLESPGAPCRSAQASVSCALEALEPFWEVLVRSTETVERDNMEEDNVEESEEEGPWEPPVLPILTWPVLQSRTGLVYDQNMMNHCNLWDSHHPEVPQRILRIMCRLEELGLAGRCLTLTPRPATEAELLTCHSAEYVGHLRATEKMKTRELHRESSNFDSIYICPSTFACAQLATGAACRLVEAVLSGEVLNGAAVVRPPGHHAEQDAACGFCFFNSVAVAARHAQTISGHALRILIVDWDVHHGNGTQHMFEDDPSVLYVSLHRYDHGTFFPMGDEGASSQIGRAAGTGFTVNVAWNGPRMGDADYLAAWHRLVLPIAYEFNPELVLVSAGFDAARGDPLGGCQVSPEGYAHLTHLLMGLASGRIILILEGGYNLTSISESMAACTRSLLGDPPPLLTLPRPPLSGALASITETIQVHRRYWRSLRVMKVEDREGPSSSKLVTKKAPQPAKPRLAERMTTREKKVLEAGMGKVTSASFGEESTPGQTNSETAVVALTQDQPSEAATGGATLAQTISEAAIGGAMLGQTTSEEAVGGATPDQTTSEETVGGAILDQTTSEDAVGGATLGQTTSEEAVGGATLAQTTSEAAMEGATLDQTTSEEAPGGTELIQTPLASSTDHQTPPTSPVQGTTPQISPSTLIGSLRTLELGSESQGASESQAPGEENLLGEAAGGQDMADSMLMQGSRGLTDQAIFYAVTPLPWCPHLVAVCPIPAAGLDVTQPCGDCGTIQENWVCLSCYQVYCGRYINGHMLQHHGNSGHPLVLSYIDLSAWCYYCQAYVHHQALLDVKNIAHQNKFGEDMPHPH

MOLM-14 [6] = experiment: Induction of apoptosis in human MOLM14 cells assessed as late apoptotic cells at 3 uM after 48 hrs by Annexin-V FITC/propidium iodide staining based flow cytometry (reference value: 2.1 to 2.2%); type: functional; outline: as §1
[7] = Antiproliferative activity against human MCF7 cells after 72 hrs by MTT assay; type: functional, cell-based; conditions: MCF7, 72 h
[8] = target: Phosphatidylinositol 4,5-bisphosphate 3-kinase catalytic subunit gamma isoform (Homo sapiens, UniProt P48736); experiment: Inhibition of human PI3Kgamma (S144 to A1102 residues) expressed in mammalian expression system by KINOMEScan assay
Phosphatidylinositol 4,5-bisphosphate 3-kinase catalytic subunit gamma isoform, sequence (P48736 whole entry, the tested form may be a part, canonical isoform): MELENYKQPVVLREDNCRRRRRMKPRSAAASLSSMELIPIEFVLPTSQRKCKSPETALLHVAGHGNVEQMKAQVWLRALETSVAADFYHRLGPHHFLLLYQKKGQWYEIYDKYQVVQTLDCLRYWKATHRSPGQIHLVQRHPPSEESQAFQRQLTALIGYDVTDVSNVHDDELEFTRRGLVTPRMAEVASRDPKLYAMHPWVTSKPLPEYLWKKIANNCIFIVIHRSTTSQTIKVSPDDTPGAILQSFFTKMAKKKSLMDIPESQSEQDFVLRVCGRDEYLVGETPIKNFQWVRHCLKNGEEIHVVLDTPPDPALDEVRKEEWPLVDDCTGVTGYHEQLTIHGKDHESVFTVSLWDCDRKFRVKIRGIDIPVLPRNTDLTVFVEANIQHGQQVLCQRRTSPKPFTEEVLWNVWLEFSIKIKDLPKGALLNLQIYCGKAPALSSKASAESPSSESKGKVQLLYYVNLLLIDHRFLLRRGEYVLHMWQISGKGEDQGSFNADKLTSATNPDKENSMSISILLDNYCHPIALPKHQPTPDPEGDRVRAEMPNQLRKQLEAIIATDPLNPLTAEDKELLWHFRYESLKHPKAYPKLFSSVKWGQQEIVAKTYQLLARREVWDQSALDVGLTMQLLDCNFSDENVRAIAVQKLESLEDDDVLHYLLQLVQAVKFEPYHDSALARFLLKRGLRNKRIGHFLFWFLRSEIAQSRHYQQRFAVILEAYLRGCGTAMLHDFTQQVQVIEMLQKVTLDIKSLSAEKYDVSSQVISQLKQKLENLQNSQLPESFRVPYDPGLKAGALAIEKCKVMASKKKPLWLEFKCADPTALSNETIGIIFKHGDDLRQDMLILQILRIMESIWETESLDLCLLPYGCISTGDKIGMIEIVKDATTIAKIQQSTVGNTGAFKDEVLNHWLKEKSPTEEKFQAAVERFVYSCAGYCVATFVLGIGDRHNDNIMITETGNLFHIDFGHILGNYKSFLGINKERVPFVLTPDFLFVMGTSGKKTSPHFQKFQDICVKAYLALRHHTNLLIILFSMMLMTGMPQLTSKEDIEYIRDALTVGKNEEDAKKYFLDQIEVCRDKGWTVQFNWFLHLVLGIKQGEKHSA

[9] = Antiproliferative activity against human MOLM14 cells harboring FLT3-ITD mutant after 48 hrs by CellTiter-Glo assay; type: functional, cell-based; conditions: MOLM-14, 48 h
[10] = Antiproliferative activity against human HCT116 cells after 72 hrs by MTT assay; type: functional, cell-based; conditions: HCT-116, 72 h
Outline: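 MTT viability after 72 h exposure. Cells seeded at 2500/well and left 24 h before compound addition; DMSO at 0.5% v/v final. MTT added in FBS-free medium for 3 h at 37 °C, formazan dissolved in DMSO, absorbance read at 570 nm. IC50 from a sigmoidal fit of % viability vs log concentration; triplicates on separate occasions using two different stock solutions.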

Non-receptor tyrosine-protein kinase TYK2, sequence (P29597 whole entry): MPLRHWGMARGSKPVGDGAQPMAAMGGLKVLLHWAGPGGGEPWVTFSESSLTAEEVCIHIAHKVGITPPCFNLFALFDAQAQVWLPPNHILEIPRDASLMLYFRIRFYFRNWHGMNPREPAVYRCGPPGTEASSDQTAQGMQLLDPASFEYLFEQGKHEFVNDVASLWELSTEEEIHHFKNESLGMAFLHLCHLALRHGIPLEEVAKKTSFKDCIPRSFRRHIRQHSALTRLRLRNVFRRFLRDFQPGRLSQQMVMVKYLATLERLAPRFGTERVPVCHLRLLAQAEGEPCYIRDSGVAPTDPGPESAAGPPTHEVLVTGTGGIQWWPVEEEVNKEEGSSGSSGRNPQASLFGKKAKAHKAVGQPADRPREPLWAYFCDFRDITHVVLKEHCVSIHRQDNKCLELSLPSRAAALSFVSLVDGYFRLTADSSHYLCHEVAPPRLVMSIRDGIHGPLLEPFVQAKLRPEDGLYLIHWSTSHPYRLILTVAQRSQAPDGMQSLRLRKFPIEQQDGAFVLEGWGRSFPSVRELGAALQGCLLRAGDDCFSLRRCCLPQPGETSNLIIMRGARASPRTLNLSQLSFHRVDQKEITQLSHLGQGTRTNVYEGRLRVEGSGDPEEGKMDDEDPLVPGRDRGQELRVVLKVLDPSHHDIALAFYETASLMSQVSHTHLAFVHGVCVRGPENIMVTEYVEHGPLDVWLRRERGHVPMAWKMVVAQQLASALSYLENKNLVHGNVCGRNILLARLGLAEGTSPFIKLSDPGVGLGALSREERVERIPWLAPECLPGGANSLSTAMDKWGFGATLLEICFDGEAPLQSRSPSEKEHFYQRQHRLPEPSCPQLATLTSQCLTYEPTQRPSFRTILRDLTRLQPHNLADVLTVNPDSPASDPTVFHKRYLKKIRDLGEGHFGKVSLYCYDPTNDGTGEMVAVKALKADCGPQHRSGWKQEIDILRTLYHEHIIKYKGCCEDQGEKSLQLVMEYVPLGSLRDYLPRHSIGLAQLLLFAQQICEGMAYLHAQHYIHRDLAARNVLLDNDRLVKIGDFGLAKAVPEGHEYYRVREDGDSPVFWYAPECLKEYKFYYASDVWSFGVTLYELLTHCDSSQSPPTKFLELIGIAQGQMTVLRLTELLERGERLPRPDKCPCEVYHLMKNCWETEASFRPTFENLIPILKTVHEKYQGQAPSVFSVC

O=C(CCCCCCOc1ccc2cc1COC/C=C/COCc1cccc(c1)-c1ccnc(n1)N2)NO
inhibition [1]: 56% | inhibition [2]: 16.1% | Activity (MOLM-14 [3]): 0% | IC50 [4]: 2050 nM | IC50 (Histone deacetylase 1): 222 nM | IC50 [5]: 2.1 nM | Activity (MOLM-14 [6]): 34.3% | IC50 [7]: 1470 nM | IC50 [8]: 10 to 1000 nM | IC50 [9]: 1140 nM | IC50 [10]: 2230 nM
